Measurements published in ChEMBL document CHEMBL3351900, “Conjugation of a nonspecific antiviral sapogenin with a specific HIV fusion inhibitor: a promising strategy for discovering new antiviral therapeutics” (J Med Chem, 2014).
Square brackets hold non-standard residues; d marks the D form. Peptide text beside a SMILES is read from it. * marks the point of attachment. X1 = C=CCOC(=O)[C@]12CC[C@@H](C(=C)C)[C@@H]1[C@H]1CC[C@@H]3[C@@]4(C)CC[C@H](OC(=O)CCc5cn(CC(=O)*)nn5)C(C)(C)[C@@H]4CC[C@@]3(C)[C@]1(C)CC2; X9 = C=CCOC(=O)[C@]12CC[C@@H](C)[C@H](C)[C@H]1C1=CC[C@@H]3[C@@]4(C)CC[C@H](OC(=O)CCc5cn(CC(=O)*)nn5)C(C)(C)[C@@H]4CC[C@@]3(C)[C@]1(C)CC2; X3 = C=C(C)[C@@H]1CC[C@]2(C(=O)O)CC[C@]3(C)[C@H](CC[C@@H]4[C@@]5(C)CC[C@H](OC(=O)CCc6cn(CC(=O)*)nn6)C(C)(C)[C@@H]5CC[C@]43C)[C@@H]12; X5 = C=C(C)[C@@H]1CC[C@]2(C(=O)OCc3cn(CC(=O)*)nn3)CC[C@]3(C)[C@H](CC[C@@H]4[C@@]5(C)CC[C@H](OC(C)=O)C(C)(C)[C@@H]5CC[C@]43C)[C@@H]12; X4 = C=C(C)[C@@H]1CC[C@]2(C(=O)OCc3cn(CC(=O)*)nn3)CC[C@]3(C)[C@H](CC[C@@H]4[C@@]5(C)CC[C@H](O)C(C)(C)[C@@H]5CC[C@]43C)[C@@H]12; βAla = NCCC(=O)O

Legend:
[1] = test system: Human immunodeficiency virus 1; test: Antiviral activity against HIV1 BaL infected in human […] cells assessed as inhibition of viral replication; assay type: functional, organism-based; conditions: Human immunodeficiency virus 1, BaL
In short: (§1)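 MT-2 cells (1 × 10⁴) infected with 100 TCID₅₀ virus with or without peptides at graded concentrations. Culture supernatants collected on day 4 postinfection; p24 antigen quantified by ELISA. Percent inhibition and EC₅₀ calculated; tested in triplicate, mean ± standard deviation.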

[2] = test system: Human immunodeficiency virus 1; test: Antiviral activity against HIV1 3B infected in human MT2 cells assessed as inhibition of viral p24 antigen production by ELISA; assay type: functional, organism-based; conditions: Human immunodeficiency virus 1, 3B; in short: as §1
[3] = Cytotoxicity against human MT2 cells after 4 days by XTT assay; assay type: cell-based
In short: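 MT-2 cells (5 × 10⁵/mL) mixed with equal volumes of graded conjugate concentrations and held at 37 °C for 4 days. XTT (1 mg/mL) with 0.02 μM phenazine methosulfate added for 4 h, then A450 read. CC50 calculated from the dose–response.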

[4] = Selectivity index, ratio of CC50 for human MT2 cells to EC50 for HIV1 3B infected in human MT2 cells; assay type: toxicity, cell-based; conditions: read-out: Ratio CC50/EC50

Structure (SMILES) | EC50 [1] [µM] | EC50 [2] [µM] | CC50 at 96 h [3] [µM] | selectivity ratio [4]
C=C(C)[C@@H]1CC[C@]2(C(=O)O)CC[C@]3(C)[C@H](CC[C@@H]4[C@@]5(C)CC[C@H](OC(=O)CCc6cn(CC(=O)NCCCC[C@H](NC(=O)CCNC(=O)[C@H](CC(C)C)NC(=O)[C@H](CC(C)C)NC(=O)[C@H](CCC(=O)O)NC(=O)[C@H](CCC(N)=O)NC(=O)[C@H](CCC(=O)O)NC(=O)[C@H](CC(N)=O)NC(=O)[C@H](CCCCN)NC(=O)[C@H](CCC(=O)O)NC(=O)[C@H](CCC(N)=O)NC(=O)[C@H](CCC(N)=O)NC(=O)[C@H](CC(N)=O)NC(=O)[C@H](CCC(N)=O)NC(=O)[C@H](CO)NC(=O)[C@H](CCC(=O)O)NC(=O)[C@H](CCC(=O)O)NC(=O)[C@@H](NC(=O)[C@H](CC(C)C)NC(=O)[C@H](CO)NC(=O)[C@H](Cc7cnc[nH]7)NC(=O)[C@@H](NC(=O)[C@H](CC(C)C)NC(=O)[C@H](CO)NC(=O)[C@@H](NC(=O)[C@H](Cc7ccc(O)cc7)NC(=O)[C@H](CC(N)=O)NC(=O)[C@H](CC(N)=O)NC(C)=O)[C@@H](C)O)[C@@H](C)CC)[C@@H](C)CC)C(N)=O)nn6)C(C)(C)[C@@H]5CC[C@]43C)[C@@H]12 (Ac-NNYTSLIHSLIEESQNQQEKNEQELL[βAla]K(X3)-NH2) | 0.0831 | 0.0616 | > 25 | > 406
C=C(C)[C@@H]1CC[C@]2(C(=O)OCc3cn(CC(=O)NCCCC[C@H](NC(=O)CCNC(=O)[C@H](CC(C)C)NC(=O)[C@H](CC(C)C)NC(=O)[C@H](CCC(=O)O)NC(=O)[C@H](CCC(N)=O)NC(=O)[C@H](CCC(=O)O)NC(=O)[C@H](CC(N)=O)NC(=O)[C@H](CCCCN)NC(=O)[C@H](CCC(=O)O)NC(=O)[C@H](CCC(N)=O)NC(=O)[C@H](CCC(N)=O)NC(=O)[C@H](CC(N)=O)NC(=O)[C@H](CCC(N)=O)NC(=O)[C@H](CO)NC(=O)[C@H](CCC(=O)O)NC(=O)[C@H](CCC(=O)O)NC(=O)[C@@H](NC(=O)[C@H](CC(C)C)NC(=O)[C@H](CO)NC(=O)[C@H](Cc4cnc[nH]4)NC(=O)[C@@H](NC(=O)[C@H](CC(C)C)NC(=O)[C@H](CO)NC(=O)[C@@H](NC(=O)[C@H](Cc4ccc(O)cc4)NC(=O)[C@H](CC(N)=O)NC(=O)[C@H](CC(N)=O)NC(C)=O)[C@@H](C)O)[C@@H](C)CC)[C@@H](C)CC)C(N)=O)nn3)CC[C@]3(C)[C@H](CC[C@@H]4[C@@]5(C)CC[C@H](O)C(C)(C)[C@@H]5CC[C@]43C)[C@@H]12 (Ac-NNYTSLIHSLIEESQNQQEKNEQELL[βAla]K(X4)-NH2) | 0.135 | 0.154 | > 25 | > 50
C=C(C)[C@@H]1CC[C@]2(C(=O)OCc3cn(CC(=O)NCCCC[C@H](NC(=O)CCNC(=O)[C@H](CC(C)C)NC(=O)[C@H](CC(C)C)NC(=O)[C@H](CCC(=O)O)NC(=O)[C@H](CCC(N)=O)NC(=O)[C@H](CCC(=O)O)NC(=O)[C@H](CC(N)=O)NC(=O)[C@H](CCCCN)NC(=O)[C@H](CCC(=O)O)NC(=O)[C@H](CCC(N)=O)NC(=O)[C@H](CCC(N)=O)NC(=O)[C@H](CC(N)=O)NC(=O)[C@H](CCC(N)=O)NC(=O)[C@H](CO)NC(=O)[C@H](CCC(=O)O)NC(=O)[C@H](CCC(=O)O)NC(=O)[C@@H](NC(=O)[C@H](CC(C)C)NC(=O)[C@H](CO)NC(=O)[C@H](Cc4cnc[nH]4)NC(=O)[C@@H](NC(=O)[C@H](CC(C)C)NC(=O)[C@H](CO)NC(=O)[C@@H](NC(=O)[C@H](Cc4ccc(O)cc4)NC(=O)[C@H](CC(N)=O)NC(=O)[C@H](CC(N)=O)NC(C)=O)[C@@H](C)O)[C@@H](C)CC)[C@@H](C)CC)C(N)=O)nn3)CC[C@]3(C)[C@H](CC[C@@H]4[C@@]5(C)CC[C@H](OC(C)=O)C(C)(C)[C@@H]5CC[C@]43C)[C@@H]12 (Ac-NNYTSLIHSLIEESQNQQEKNEQELL[βAla]K(X5)-NH2) | 0.0208 | 0.0414 | > 25 | > 603
C=CCOC(=O)[C@]12CC[C@@H](C)[C@H](C)[C@H]1C1=CC[C@@H]3[C@@]4(C)CC[C@H](OC(=O)CCc5cn(CC(=O)NCCCC[C@H](NC(=O)CCNC(=O)[C@H](CC(C)C)NC(=O)[C@H](CC(C)C)NC(=O)[C@H](CCC(=O)O)NC(=O)[C@H](CCC(N)=O)NC(=O)[C@H](CCC(=O)O)NC(=O)[C@H](CC(N)=O)NC(=O)[C@H](CCCCN)NC(=O)[C@H](CCC(=O)O)NC(=O)[C@H](CCC(N)=O)NC(=O)[C@H](CCC(N)=O)NC(=O)[C@H](CC(N)=O)NC(=O)[C@H](CCC(N)=O)NC(=O)[C@H](CO)NC(=O)[C@H](CCC(=O)O)NC(=O)[C@H](CCC(=O)O)NC(=O)[C@@H](NC(=O)[C@H](CC(C)C)NC(=O)[C@H](CO)NC(=O)[C@H](Cc6cnc[nH]6)NC(=O)[C@@H](NC(=O)[C@H](CC(C)C)NC(=O)[C@H](CO)NC(=O)[C@@H](NC(=O)[C@H](Cc6ccc(O)cc6)NC(=O)[C@H](CC(N)=O)NC(=O)[C@H](CC(N)=O)NC(C)=O)[C@@H](C)O)[C@@H](C)CC)[C@@H](C)CC)C(N)=O)nn5)C(C)(C)[C@@H]4CC[C@@]3(C)[C@]1(C)CC2 (Ac-NNYTSLIHSLIEESQNQQEKNEQELL[βAla]K(X9)-NH2) | 0.00251 | 0.00218 | 7.92 | 3630
C=CCOC(=O)[C@]12CC[C@@H](C(=C)C)[C@@H]1[C@H]1CC[C@@H]3[C@@]4(C)CC[C@H](OC(=O)CCc5cn(CC(=O)NCCC(=O)N[C@@H](CC(N)=O)C(=O)N[C@@H](CC(N)=O)C(=O)N[C@@H](Cc6ccc(O)cc6)C(=O)N[C@H](C(=O)N[C@@H](CO)C(=O)N[C@@H](CC(C)C)C(=O)N[C@H](C(=O)N[C@@H](Cc6cnc[nH]6)C(=O)N[C@@H](CO)C(=O)N[C@@H](CC(C)C)C(=O)N[C@H](C(=O)N[C@@H](CCC(=O)O)C(=O)N[C@@H](CCC(=O)O)C(=O)N[C@@H](CO)C(=O)N[C@@H](CCC(N)=O)C(=O)N[C@@H](CC(N)=O)C(=O)N[C@@H](CCC(N)=O)C(=O)N[C@@H](CCC(N)=O)C(=O)N[C@@H](CCC(=O)O)C(=O)N[C@@H](CCCCN)C(=O)N[C@@H](CC(N)=O)C(=O)N[C@@H](CCC(=O)O)C(=O)N[C@@H](CCC(N)=O)C(=O)N[C@@H](CCC(=O)O)C(=O)N[C@@H](CC(C)C)C(=O)N[C@@H](CC(C)C)C(N)=O)[C@@H](C)CC)[C@@H](C)CC)[C@@H](C)O)nn5)C(C)(C)[C@@H]4CC[C@@]3(C)[C@]1(C)CC2 ({X1-βAla}-NNYTSLIHSLIEESQNQQEKNEQELL-NH2) | 0.519 | 0.242 | > 25 | > 103
C=C(C)[C@@H]1CC[C@]2(C(=O)OCc3cn(CC(=O)NCCC(=O)N[C@@H](CC(N)=O)C(=O)N[C@@H](CC(N)=O)C(=O)N[C@@H](Cc4ccc(O)cc4)C(=O)N[C@H](C(=O)N[C@@H](CO)C(=O)N[C@@H](CC(C)C)C(=O)N[C@H](C(=O)N[C@@H](Cc4cnc[nH]4)C(=O)N[C@@H](CO)C(=O)N[C@@H](CC(C)C)C(=O)N[C@H](C(=O)N[C@@H](CCC(=O)O)C(=O)N[C@@H](CCC(=O)O)C(=O)N[C@@H](CO)C(=O)N[C@@H](CCC(N)=O)C(=O)N[C@@H](CC(N)=O)C(=O)N[C@@H](CCC(N)=O)C(=O)N[C@@H](CCC(N)=O)C(=O)N[C@@H](CCC(=O)O)C(=O)N[C@@H](CCCCN)C(=O)N[C@@H](CC(N)=O)C(=O)N[C@@H](CCC(=O)O)C(=O)N[C@@H](CCC(N)=O)C(=O)N[C@@H](CCC(=O)O)C(=O)N[C@@H](CC(C)C)C(=O)N[C@@H](CC(C)C)C(N)=O)[C@@H](C)CC)[C@@H](C)CC)[C@@H](C)O)nn3)CC[C@]3(C)[C@H](CC[C@@H]4[C@@]5(C)CC[C@H](O)C(C)(C)[C@@H]5CC[C@]43C)[C@@H]12 ({X4-βAla}-NNYTSLIHSLIEESQNQQEKNEQELL-NH2) | 0.456 | 0.475 | > 25 | > 52
